Results: ChEMBL document CHEMBL1135937, “Further studies on conformationally constrained tricyclic tropane analogues and their uptake inhibition at monoamine transporter sites: synthesis of (Z)-9-(substituted arylmethylene)-7-azatricyclo[4.3.1.0(3,7)]decanes as a novel class of serotonin transporter inhibitors” (J Med Chem, 2002)

Legend:
[1] = target: Sodium-dependent dopamine transporter (Rattus norvegicus, UniProt P23977); assay: Ability to inhibit high affinity reuptake of [3H]DA from dopamine transporter into nerve endings synaptosomes; format: subcellular, Brain
Procedure, shortened: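 Rat striatal P2 synaptosomes in modified KRH buffer (pH 7.4, with nialamide), preincubated with drug for 30 min at 4 °C, then 15 min at 37 °C. Uptake of [3H]DA (~5 nM final) ran for 5 min and was stopped by cold Na-free buffer and filtration. IC50 from six concentrations in triplicate; Ki by Cheng–Prusoff, 2–4 experiments.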

[2] = target: Norepinephrine transporter (Rattus norvegicus, UniProt Q9WTR4); assay: Ability to inhibit high affinity reuptake of [3H]-NE (Norepinephrine transporter) into nerve ending synaptosomes prepared from brain regions; format: subcellular
[3] = target: Sodium-dependent serotonin transporter (Rattus norvegicus, UniProt P31652); assay: Inhibition of high affinity re-uptake of [3H]5-HT (serotonin) into nerve ending synaptosomes; format: subcellular, Brain
Procedure, shortened: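 Synaptosomes (P2) from rat midbrain in modified KRH buffer (pH 7.4, with nialamide), preincubated with drug for 30 min at 4 °C, then 15 min at 37 °C. [3H]5-HT (~5 nM final) uptake ran for 5 min, then filtration and scintillation counting. IC50 from six concentrations in triplicate; Ki by Cheng–Prusoff, 2–4 experiments.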

[4] = Uptake ratio Ki of dopamine relative to serotonin (5-HT) at monoamine transporter
[5] = Uptake ratio Ki of norepinephrine relative to serotonin (5-HT) at monoamine transporter
[6] = Uptake ratio Ki of norepinephrine relative to dopamine at monoamine transporter

Chain of Sodium-dependent serotonin transporter (P31652 whole entry): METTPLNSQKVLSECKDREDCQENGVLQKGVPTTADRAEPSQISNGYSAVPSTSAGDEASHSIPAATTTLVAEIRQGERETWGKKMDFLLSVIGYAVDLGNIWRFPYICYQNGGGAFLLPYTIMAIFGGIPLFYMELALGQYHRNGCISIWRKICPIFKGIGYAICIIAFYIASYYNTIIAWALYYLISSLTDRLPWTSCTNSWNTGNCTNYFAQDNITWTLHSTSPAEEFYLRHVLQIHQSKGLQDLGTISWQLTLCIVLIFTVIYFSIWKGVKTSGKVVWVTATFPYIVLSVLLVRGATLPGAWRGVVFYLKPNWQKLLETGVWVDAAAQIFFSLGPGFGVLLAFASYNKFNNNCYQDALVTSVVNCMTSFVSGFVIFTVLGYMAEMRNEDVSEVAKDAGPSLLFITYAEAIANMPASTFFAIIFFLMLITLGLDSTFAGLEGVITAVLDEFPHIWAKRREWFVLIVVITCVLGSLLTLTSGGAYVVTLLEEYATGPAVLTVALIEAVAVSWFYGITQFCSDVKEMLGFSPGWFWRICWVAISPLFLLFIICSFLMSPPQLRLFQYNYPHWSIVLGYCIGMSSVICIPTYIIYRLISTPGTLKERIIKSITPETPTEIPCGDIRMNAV
Chain of Sodium-dependent dopamine transporter (P23977 whole entry): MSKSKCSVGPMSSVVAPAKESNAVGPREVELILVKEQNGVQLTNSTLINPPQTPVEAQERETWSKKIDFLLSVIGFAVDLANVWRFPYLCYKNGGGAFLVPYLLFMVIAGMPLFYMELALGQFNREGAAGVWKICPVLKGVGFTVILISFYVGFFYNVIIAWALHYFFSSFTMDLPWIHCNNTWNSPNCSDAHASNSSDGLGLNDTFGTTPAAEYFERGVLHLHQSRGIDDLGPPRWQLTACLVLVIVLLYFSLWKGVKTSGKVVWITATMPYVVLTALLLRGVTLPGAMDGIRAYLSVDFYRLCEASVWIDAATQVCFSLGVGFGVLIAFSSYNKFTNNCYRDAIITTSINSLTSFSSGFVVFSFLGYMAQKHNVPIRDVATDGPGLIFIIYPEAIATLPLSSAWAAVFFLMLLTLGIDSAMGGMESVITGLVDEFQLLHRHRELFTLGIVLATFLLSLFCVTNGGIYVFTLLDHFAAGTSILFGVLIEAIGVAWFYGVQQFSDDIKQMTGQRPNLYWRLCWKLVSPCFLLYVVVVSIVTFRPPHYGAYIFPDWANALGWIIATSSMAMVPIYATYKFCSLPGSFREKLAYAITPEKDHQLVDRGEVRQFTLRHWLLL
Chain of Norepinephrine transporter (Q9WTR4 whole entry): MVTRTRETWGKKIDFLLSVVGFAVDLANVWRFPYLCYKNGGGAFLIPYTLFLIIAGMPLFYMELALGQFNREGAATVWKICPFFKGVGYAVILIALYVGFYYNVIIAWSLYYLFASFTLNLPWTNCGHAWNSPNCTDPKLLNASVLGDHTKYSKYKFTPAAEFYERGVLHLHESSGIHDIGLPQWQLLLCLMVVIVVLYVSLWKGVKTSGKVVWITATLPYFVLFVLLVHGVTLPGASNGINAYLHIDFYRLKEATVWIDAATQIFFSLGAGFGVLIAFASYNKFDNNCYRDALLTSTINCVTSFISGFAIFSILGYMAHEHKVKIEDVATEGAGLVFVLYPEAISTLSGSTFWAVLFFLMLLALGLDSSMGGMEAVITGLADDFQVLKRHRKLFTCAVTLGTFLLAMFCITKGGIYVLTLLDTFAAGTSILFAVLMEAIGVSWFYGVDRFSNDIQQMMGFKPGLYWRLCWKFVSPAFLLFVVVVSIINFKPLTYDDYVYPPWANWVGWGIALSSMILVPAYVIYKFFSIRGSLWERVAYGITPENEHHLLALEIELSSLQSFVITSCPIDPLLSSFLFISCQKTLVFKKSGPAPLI

| SMILES | Ki [1] | Ki [2] | Ki [3] | Ratio [4] | Ratio [5] | Ratio [6] |
| --- | --- | --- | --- | --- | --- | --- |
| O=C(CCCCCCCCCC(=O)OCC1C2CC3CCC1N3C/C2=C\c1ccc(Cl)c(Cl)c1)OCC1C2CC3CCC1N3C/C2=C\c1ccc(Cl)c(Cl)c1 (stereo not drawn) | > 10 µM | > 10 µM | 0.0085 µM | > 1170 | > 1170 | – |
| COC(=O)C1C2CC3CCC1N3C/C2=C\c1ccc2ccccc2c1 (stereo not drawn) | 0.735 µM | 0.157 µM | 0.021 µM | 35 | 7.5 | 0.21 |
| Clc1ccc(/C=C2\CN3C4CCC3C(COc3ccc(I)cc3)C2C4)cc1Cl (stereo not drawn) | 13.7 µM | 2.51 µM | 1.17 µM | 11.7 | 2.1 | 0.18 |
| CCC(=O)C1C2CC3CCC1N3C/C2=C\c1ccc(Cl)c(Cl)c1 (stereo not drawn) | 6.84 µM | 0.651 µM | 0.0022 µM | 3110 | 296 | 0.1 |
| Cc1ccc(/C=C2\CN3C4CCC3C(COC(=O)c3ccccc3)C2C4)cc1Cl (stereo not drawn) | > 10 µM | > 10 µM | 0.002 µM | > 20000 | > 20000 | – |
| COC(=O)C1C2CC3CCC1N3C/C2=C\c1ccc(C)cc1 (stereo not drawn) | 0.649 µM | 0.146 µM | 0.015 µM | 43.3 | 9.7 | 0.22 |
| COC(=O)C1C2CC3CCC1N3C/C2=C\c1ccc(OC)cc1 (stereo not drawn) | 3.13 µM | 0.187 µM | 0.056 µM | 55.9 | 3.3 | 0.06 |
| CON(C)C(=O)C1C2CC3CCC1N3C/C2=C\c1ccc(Cl)c(Cl)c1 (stereo not drawn) | 8.62 µM | 0.396 µM | 0.0307 µM | 281 | 12.9 | 0.05 |
| COC(=O)C1C2CC3CCC1N3C/C2=C\c1ccc(Br)c(Cl)c1 (stereo not drawn) | 5.42 µM | 0.459 µM | 0.0023 µM | 2360 | 200 | 0.08 |
| O=C(OCC1C2CC3CCC1N3C/C2=C\c1ccc(I)c(Cl)c1)c1ccccc1 (stereo not drawn) | > 10 µM | > 10 µM | – | > 6e+06 | > 6e+06 | – |
| COC(=O)C1C2CC3CCC1N3C/C2=C\c1cccc(Cl)c1 (stereo not drawn) | 7.78 µM | 0.231 µM | 0.0536 µM | 145 | 4.3 | 0.03 |
| O=C(OCC1C2CC3CCC1N3C/C2=C\c1ccc(Br)c(Cl)c1)c1ccccc1 (stereo not drawn) | > 10 µM | 3.84 µM | 0.0032 µM | > 3120 | 1200 | < 0.38 |
| COC(=O)C1C2CC3CCC1N3C/C2=C\c1ccc(I)c(Cl)c1 (stereo not drawn) | 3.14 µM | 0.272 µM | 0.0018 µM | 1740 | 151 | 0.09 |
| COC(=O)C1C2CC3CCC1N3C/C2=C\c1ccc2ccc3cccc4ccc1c2c34 (stereo not drawn) | 9.92 µM | – | 0.86 µM | 11.5 | – | – |
| COC(=O)C1C2CC3CCC1N3C/C2=C\c1cc2ccccc2c2ccccc12 (stereo not drawn) | 1.64 µM | 13 µM | 0.233 µM | 7 | 56 | 7.93 |
| CN(C)C(=O)C1C2CC3CCC1N3C/C2=C\c1ccc(Cl)c(Cl)c1 (stereo not drawn) | 6.68 µM | 2.02 µM | 0.0289 µM | 231 | 69.9 | 0.3 |
| O=C(OCC1C2CC3CCC1N3C/C2=C\c1ccc(Cl)c(Cl)c1)c1ccccc1 (stereo not drawn) | 14.1 µM | 3.07 µM | 0.0031 µM | 4550 | 990 | 0.22 |
| CNC(=O)C1C2CC3CCC1N3C/C2=C\c1ccc(Cl)c(Cl)c1 (stereo not drawn) | 3.78 µM | 0.417 µM | 0.0298 µM | 127 | 14 | 0.11 |
| COC(=O)C1C2CC3CCC1N3C/C2=C\c1ccc(F)c(F)c1 (stereo not drawn) | 7.44 µM | 0.394 µM | 0.101 µM | 73.7 | 3.9 | 0.05 |
| COC(=O)C1C2CC3CCC1N3C/C2=C\c1ccc(C)c(C)c1 (stereo not drawn) | – | 0.659 µM | 0.0101 µM | – | 65 | – |
| CC(=O)OCC1C2CC3CCC1N3C/C2=C\c1ccc2ccccc2c1 (stereo not drawn) | 0.652 µM | 0.672 µM | 0.0044 µM | 148 | 153 | 1.03 |
| COC(=O)C1C2CC3CCC1N3C/C2=C\c1ccc(Cl)c(Cl)c1 (stereo not drawn) | 1.92 µM | 1 µM | 0.02 µM | 96 | 50 | 0.52 |
| COC(=O)C1C2CC3CCC1N3C/C2=C\c1ccc(Br)cc1 (stereo not drawn) | 0.495 µM | 0.178 µM | 0.011 µM | 45 | 16 | 0.36 |
